{"source": "ChEMBL document CHEMBL2346664", "about": "“Synthesis, characterization and in vitro anticancer evaluation of novel 1,2,4-triazolin-3-one derivatives” (2013)", "type_in_all_cases": "functional", "key": {"UACC-257": {"test_system": "UACC-257", "test": "Growth inhibition of human UACC257 cells assessed as cell growth at 10 '-5 M after 48 hrs by sulforhodamine B assay", "conditions": "UACC-257, 48 h, read-out: Activity"}, "[1]": {"test": "Growth inhibition of human […] cells assessed as growth inhibition at 10 uM after 48 hrs by sulforhodamine B assay", "conditions": "read-out: GI", "procedure,_shortened": "(§1)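 Percent growth inhibition from the single 10^-5 M NCI-60 screen, reported as 100 minus growth percent. Growth percent was measured after 48 h drug exposure at 37 °C, 5% CO2, using TCA fixation, SRB staining and absorbance at 515 nm, against untreated controls and time-zero plates.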"}, "HOP-92": {"test_system": "HOP-92", "test": "Growth inhibition of human HOP92 cells assessed as cell growth at 10 '-5 M after 48 hrs by sulforhodamine B assay", "conditions": "HOP-92, 48 h, read-out: Activity"}, "MDA-MB-468 [2]": {"test_system": "MDA-MB-468", "test": "Growth inhibition of human MDA-MB-468 cells assessed as cell growth at 10 '-6 M after 48 hrs by sulforhodamine B assay", "conditions": "MDA-MB-468, 48 h, read-out: Activity"}, "OVCAR-5 [3]": {"test_system": "OVCAR-5", "test": "Growth inhibition of human OVCAR5 cells assessed as cell growth at 10 '-5 M after 48 hrs by sulforhodamine B assay", "conditions": "OVCAR-5, 48 h, read-out: Activity"}, "SR": {"test_system": "SR", "test": "Growth inhibition of human SR cells assessed as cell growth at 10 '-4 M after 48 hrs by sulforhodamine B assay", "conditions": "read-out: Activity"}, "MDA-MB-468 [4]": {"test_system": "MDA-MB-468", "test": "Growth inhibition of human MDA-MB-468 cells assessed as cell growth at 10 '-8 M after 48 hrs by sulforhodamine B assay", "conditions": "MDA-MB-468, 48 h, read-out: Activity"}, "HT-29": {"test_system": "HT-29", "test": "Growth inhibition of human HT-29 cells assessed as cell growth at 10 '-5 M after 48 hrs by sulforhodamine B assay", "conditions": "HT-29, 48 h, read-out: Activity"}, "SF-539": {"test_system": "SF-539", "test": "Growth inhibition of human SF539 cells assessed as cell growth at 10 '-5 M after 48 hrs by sulforhodamine B assay", "conditions": "SF-539, 48 h, read-out: Activity"}, "UACC-62": {"test_system": "UACC-62", "test": "Growth inhibition of human UACC62 cells assessed as cell growth at 10 '-6 M after 48 hrs by sulforhodamine B assay", "conditions": "UACC-62, 48 h, read-out: Activity"}, "MCF7": {"test_system": "MCF7", "test": "Growth inhibition of human MCF7 cells assessed as cell growth at 10 '-4 M after 48 hrs by sulforhodamine B assay", "conditions": "MCF7, 48 h, read-out: Activity"}, "OVCAR-3 [5]": {"test_system": "OVCAR-3", "test": "Growth inhibition of human OVCAR3 cells assessed as cell growth at 10 '-4 M after 48 hrs by sulforhodamine B assay", "conditions": "OVCAR-3, 48 h, read-out: Activity"}, "HCT-15": {"test_system": "HCT-15", "test": "Growth inhibition of human HCT15 cells after 48 hrs by sulforhodamine B assay", "conditions": "HCT-15, 48 h", "procedure,_shortened": "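NCI 60-cell-line five-dose screen. Cells were plated at 5,000–40,000/well by doubling time and grown 24 h at 37 °C, 5% CO2. Time-zero plates were TCA-fixed. Drug from DMSO stock was tested at 0.01, 0.1, 1, 10 and 100 µM final for 48 h continuous exposure. Read-out was SRB at 515 nm. GI50 is the concentration giving 50% reduction in net protein increase versus untreated control.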"}, "U-251": {"test_system": "U-251", "test": "Growth inhibition of human U251 cells assessed as cell growth at 10 '-4 M after 48 hrs by sulforhodamine B assay", "conditions": "U-251, 48 h, read-out: Activity"}, "CAKI-1": {"test_system": "CAKI-1", "test": "Growth inhibition of human CAKI-1 cells assessed as cell growth at 10 '-4 M after 48 hrs by sulforhodamine B assay", "conditions": "CAKI-1, 48 h, read-out: Activity", "procedure,_shortened": "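Percent growth at each of the five concentrations of the 48 h continuous-exposure NCI SRB screen. Drug stocks were in DMSO at 400× the top final concentration and diluted in medium with gentamicin. Growth was calculated as [(Ti-Tz)/(C-Tz)]×100 when Ti ≥ Tz, or [(Ti-Tz)/Tz]×100 when Ti < Tz. Tz plates were fixed at drug addition; untreated wells served as control. Absorbance was read at 515 nm.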"}, "OVCAR-5 [6]": {"test_system": "OVCAR-5", "test": "Growth inhibition of human OVCAR5 cells assessed as cell growth at 10 '-4 M after 48 hrs by sulforhodamine B assay", "conditions": "OVCAR-5, 48 h, read-out: Activity"}, "OVCAR-4": {"test_system": "OVCAR-4", "test": "Growth inhibition of human OVCAR4 cells assessed as cell growth at 10 '-8 M after 48 hrs by sulforhodamine B assay", "conditions": "OVCAR-4, 48 h, read-out: Activity"}, "[7]": {"test": "Growth inhibition of human Hs 578T cells assessed as cell growth at 10 '-6 M after 48 hrs by sulforhodamine B assay", "conditions": "read-out: Activity"}, "[8]": {"test": "Growth inhibition of human EKVX cells assessed as cell growth at 10 '-6 M after 48 hrs by sulforhodamine B assay", "conditions": "read-out: Activity"}, "UO-31": {"test_system": "UO-31", "test": "Growth inhibition of human UO31 cells assessed as cell growth at 10 '-7 M after 48 hrs by sulforhodamine B assay", "conditions": "UO-31, 48 h, read-out: Activity"}, "KM12": {"test_system": "KM12", "test": "Growth inhibition of human KM12 cells assessed as cell growth at 10 '-8 M after 48 hrs by sulforhodamine B assay", "conditions": "KM12, 48 h, read-out: Activity"}, "COLO 205 [9]": {"test_system": "COLO 205", "test": "Growth inhibition of human COLO205 cells assessed as cell growth at 10 '-4 M after 48 hrs by sulforhodamine B assay", "conditions": "COLO 205, 48 h, read-out: Activity", "procedure,_shortened": "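In the same five-dose SRB screen (48 h, 37 °C, 5% CO2), percentage growth was computed at each concentration from time-zero (Tz), control (C) and treated (Ti) absorbances. The formula was [(Ti−Tz)/(C−Tz)]×100 when Ti ≥ Tz, or [(Ti−Tz)/Tz]×100 when Ti < Tz.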"}, "SN12C": {"test_system": "SN12C", "test": "Growth inhibition of human SN12C cells assessed as cell growth at 10 '-6 M after 48 hrs by sulforhodamine B assay", "conditions": "read-out: Activity"}, "COLO 205 [10]": {"test_system": "COLO 205", "test": "Growth inhibition of human COLO205 cells assessed as growth inhibition at 10 uM after 48 hrs by sulforhodamine B assay", "conditions": "COLO 205, 48 h, read-out: GI"}, "SNB-19": {"test_system": "SNB-19", "test": "Growth inhibition of human SNB19 cells after 48 hrs by sulforhodamine B assay", "conditions": "SNB-19, 48 h"}, "MDA-MB-435": {"test_system": "MDA-MB-435", "test": "Growth inhibition of human MDA-MB-435 cells assessed as cell growth at 10 '-5 M after 48 hrs by sulforhodamine B assay", "conditions": "MDA-MB-435, 48 h, read-out: Activity"}, "SK-MEL-2": {"test_system": "SK-MEL-2", "test": "Growth inhibition of human SK-MEL-2 cells assessed as growth inhibition at 10 uM after 48 hrs by sulforhodamine B assay", "conditions": "SK-MEL-2, 48 h, read-out: GI"}, "OVCAR-3 [11]": {"test_system": "OVCAR-3", "test": "Growth inhibition of human OVCAR3 cells assessed as cell growth at 10 '-6 M after 48 hrs by sulforhodamine B assay", "conditions": "OVCAR-3, 48 h, read-out: Activity"}, "A549": {"test_system": "A549", "test": "Growth inhibition of human A549 cells assessed as growth inhibition at 10 uM after 48 hrs by sulforhodamine B assay", "conditions": "A549, 48 h, read-out: GI", "procedure,_shortened": "as §1"}, "[12]": {"conditions": "read-out: LD50 (the source's name)"}}, "data": [{"molecule": "Cc1cc(=O)oc2cc(OCCn3c(C)nn(-c4ccc(Cl)cc4)c3=O)ccc12", "values": [{"measurement": "growth at 10 µM", "setting": "UACC-257", "result": 40, "unit": "%"}, {"measurement": "inhibition of growth at 10 µM", "setting": "[1]", "result": 67.1, "unit": "%"}, {"measurement": "growth at 10 µM", "setting": "HOP-92", "result": 55, "unit": "%"}, {"measurement": "growth at 1 µM", "setting": "MDA-MB-468 [2]", "result": 77, "unit": "%"}, {"measurement": "growth at 10 µM", "setting": "OVCAR-5 [3]", "result": 53, "unit": "%"}, {"measurement": "growth at 100 µM", "setting": "SR", "result": -13, "unit": "%"}, {"measurement": "growth at 0.01 µM", "setting": "MDA-MB-468 [4]", "result": 94, "unit": "%"}, {"measurement": "growth at 10 µM", "setting": "HT-29", "result": 14, "unit": "%"}, {"measurement": "growth at 10 µM", "setting": "SF-539", "result": 25, "unit": "%"}, {"measurement": "growth at 1 µM", "setting": "UACC-62", "result": 61, "unit": "%"}, {"measurement": "growth at 100 µM", "setting": "MCF7", "result": 21, "unit": "%"}, {"measurement": "growth at 100 µM", "setting": "OVCAR-3 [5]", "result": -29, "unit": "%"}, {"measurement": "GI50", "setting": "HCT-15", "result": 3200, "unit": "nM"}, {"measurement": "TGI", "setting": "HCT-15", "result": "> 1000", "unit": "nM"}, {"measurement": "CC50", "setting": "HCT-15; [12]", "result": "> 1000", "unit": "nM"}, {"measurement": "growth at 100 µM", "setting": "U-251", "result": -4, "unit": "%"}, {"measurement": "growth at 100 µM", "setting": "CAKI-1", "result": 52, "unit": "%"}, {"measurement": "growth at 100 µM", "setting": "OVCAR-5 [6]", "result": 45, "unit": "%"}, {"measurement": "growth at 0.01 µM", "setting": "OVCAR-4", "result": 100, "unit": "%"}, {"measurement": "growth at 1 µM", "setting": "[7]", "result": 68, "unit": "%"}, {"measurement": "growth at 1 µM", "setting": "[8]", "result": 88, "unit": "%"}, {"measurement": "growth at 0.1 µM", "setting": "UO-31", "result": 83, "unit": "%"}, {"measurement": "growth at 0.01 µM", "setting": "KM12", "result": 104, "unit": "%"}, {"measurement": "growth at 100 µM", "setting": "COLO 205 [9]", "result": -38, "unit": "%"}, {"measurement": "growth at 1 µM", "setting": "SN12C", "result": 82, "unit": "%"}, {"measurement": "inhibition of growth at 10 µM", "setting": "COLO 205 [10]", "result": 89.4, "unit": "%"}, {"measurement": "GI50", "setting": "SNB-19", "result": 5370, "unit": "nM"}, {"measurement": "TGI", "setting": "SNB-19", "result": "> 1000", "unit": "nM"}, {"measurement": "CC50", "setting": "SNB-19; [12]", "result": "> 1000", "unit": "nM"}, {"measurement": "growth at 10 µM", "setting": "MDA-MB-435", "result": -27, "unit": "%"}, {"measurement": "inhibition of growth at 10 µM", "setting": "SK-MEL-2", "result": 96.5, "unit": "%"}, {"measurement": "growth at 1 µM", "setting": "OVCAR-3 [11]", "result": 96, "unit": "%"}, {"measurement": "inhibition of growth at 10 µM", "setting": "A549", "result": 69.8, "unit": "%"}]}]}
